Experimental data: ChEMBL document CHEMBL4311947, “Discovery of Novel Naphthylphenylketone and Naphthylphenylamine Derivatives as Cell Division Cycle 25B (CDC25B) Phosphatase Inhibitors: Design, Synthesis, Inhibition Mechanism, and in Vitro Efficacy against Melanoma Cell Lines” (J Med Chem, 2019)
Active and inactive are the calls of the source. The rule behind the calls is not given here.

Target: T1, M-phase inducer phosphatase 2 (Homo sapiens, UniProt P30305)
T1 sequence (P30305 whole entry): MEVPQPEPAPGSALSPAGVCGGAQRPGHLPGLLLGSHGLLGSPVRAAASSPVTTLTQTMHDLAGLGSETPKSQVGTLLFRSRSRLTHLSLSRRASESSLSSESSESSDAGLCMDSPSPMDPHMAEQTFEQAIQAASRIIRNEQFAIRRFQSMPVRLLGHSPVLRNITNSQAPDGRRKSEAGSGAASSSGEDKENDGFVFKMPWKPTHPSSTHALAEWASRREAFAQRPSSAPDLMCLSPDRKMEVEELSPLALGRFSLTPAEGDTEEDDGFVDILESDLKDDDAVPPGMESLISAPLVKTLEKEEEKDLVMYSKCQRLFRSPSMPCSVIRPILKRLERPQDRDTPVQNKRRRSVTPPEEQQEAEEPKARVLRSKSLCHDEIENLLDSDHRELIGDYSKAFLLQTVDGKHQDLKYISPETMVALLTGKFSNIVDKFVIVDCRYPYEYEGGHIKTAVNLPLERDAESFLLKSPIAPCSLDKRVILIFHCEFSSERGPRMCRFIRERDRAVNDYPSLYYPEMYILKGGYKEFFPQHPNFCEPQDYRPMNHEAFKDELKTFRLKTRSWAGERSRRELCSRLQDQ
Test: Uncompetitive inhibition of N-terminal His6-tagged human CDC25B (377 to 550 residues) expressed in Escherichia coli BL21(DE3) cells using OMFP as substrate by double reciprocal Lineweaver-Burk plot analysis
Outline: (§1)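 Recombinant CDC25 form (15–25 nM) in 20 mM Tris-HCl pH 7.8, 0.5 mM TCEP, 1% (v/v) DMSO, with or without inhibitor. Reaction started with 0.5–25 µM OMFP; O-methylfluorescein formation followed continuously at 30°C (ex 485/em 530 nm). Initial rates (AU/min) analysed in Lineweaver-Burk plots for Vmax, KM and mechanism; Ki averaged from at least three independent experiments, only roughly estimated for mixed inhibition.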

Ki [µM] | SMILES
6.4 | O=C(O)c1cccc(Nc2ccc(O)c3ccccc23)c1
45 | COc1ccc(Nc2cccc(C(=O)O)c2)c2ccccc12
22 | O=C(O)c1ccccc1Nc1cccc2ccccc12
12.5 | CCOC(=O)c1ccccc1Nc1cc(OC)cc2ccccc12
7.3 | CCOC(=O)c1cccc(Nc2cccc3ccccc23)c1
6.1 | COc1ccc(Nc2ccccc2C(=O)O)c2ccccc12
55 | COc1cc(Nc2cccc(C(=O)O)c2)c2ccccc2c1
2.8 | CCOC(=O)c1ccccc1Nc1cccc2ccccc12

Target: T2, M-phase inducer phosphatase 2 (Homo sapiens) (UniProt P30305)
T2 sequence (whole entry): T1 sequence (P30305 whole entry)
Test: Inhibition of N-terminal His6-tagged human CDC25B (377 to 550 residues) expressed in Escherichia coli BL21(DE3) cells assessed as reduction in Vmax using OMFP as substrate by double reciprocal Lineweaver-Burk plot analysis
Outline: as §1

inhibition | SMILES
Active | O=C(O)c1cccc(Nc2ccc(O)c3ccccc23)c1
Active | Nc1ccc(Nc2cccc(C(=O)O)c2)c2ccccc12
Active | COc1ccc(Nc2cccc(C(=O)O)c2)c2ccccc12
Active | O=C(O)c1ccccc1Nc1cccc2ccccc12
Active | CCOC(=O)c1cccc(Nc2ccc(OC)c3ccccc23)c1
Active | Nc1cccc2c(Nc3cccc(C(=O)O)c3)cccc12 [listing 1 of 3 here]
Active | O=C(O)c1ccccc1Nc1cccc2c(O)cccc12
Active | CCOC(=O)c1ccccc1C(=O)c1cccc2ccccc12
Active | O=C(O)c1ccccc1Nc1cc(O)cc2ccccc12
Active | CCOC(=O)c1ccccc1Nc1cc(OC)cc2ccccc12
Active | O=C(O)c1ccccc1Nc1ccc(O)c2ccccc12
Active | COc1ccc(C(=O)c2ccccc2C(=O)O)c2ccccc12
Active | O=C(O)c1ccccc1C(=O)c1cc(O)cc2ccccc12
Active | O=C(O)c1cccc(Nc2cc(O)cc3ccccc23)c1
Active | CCOC(=O)c1ccccc1Nc1cccc2c(O)cccc12
Active | O=C(O)c1cccc(Nc2cccc3c(O)cccc23)c1
Active | CCOC(=O)c1cccc(Nc2cccc3ccccc23)c1
Active | O=C(O)c1cccc(Nc2cccc3ccccc23)c1
Active | COc1ccc(Nc2ccccc2C(=O)O)c2ccccc12
Active | COc1cc(Nc2cccc(C(=O)O)c2)c2ccccc2c1
Active | CCOC(=O)c1cccc(Nc2cccc3c(O)cccc23)c1
Active | CCOC(=O)c1ccccc1Nc1cccc2ccccc12
Active | COc1cc(Nc2ccccc2C(=O)O)c2ccccc2c1
Active | COc1cc(C(=O)c2ccccc2C(=O)O)c2ccccc2c1
Active | CCOC(=O)c1cccc(Nc2cccc3c(N)cccc23)c1
Active | Nc1cccc2c(Nc3ccccc3C(=O)O)cccc12
Active | CCOC(=O)c1ccccc1Nc1ccc(OC)c2ccccc12
Active | O=C(O)c1ccccc1C(=O)c1cccc2ccccc12
Active | CCOC(=O)c1ccccc1Nc1cccc2c(N)cccc12

SMILES | inhibition
c1ccc(Nc2cccc3ccccc23)cc1 | Active

Target: T1, M-phase inducer phosphatase 2
Test: Non-competitive inhibition of N-terminal His6-tagged human CDC25B (377 to 550 residues) expressed in Escherichia coli BL21(DE3) cells using OMFP as substrate by double reciprocal Lineweaver-Burk plot analysis
Outline: as §1

Ki [µM] | SMILES
1.4 | Nc1ccc(Nc2cccc(C(=O)O)c2)c2ccccc12
11.9 | CCOC(=O)c1cccc(Nc2ccc(OC)c3ccccc23)c1
13.4 | O=C(O)c1ccccc1Nc1cccc2c(O)cccc12
5.1 | O=C(O)c1ccccc1Nc1cc(O)cc2ccccc12
2.7 | O=C(O)c1ccccc1Nc1ccc(O)c2ccccc12
7.1 | COc1ccc(C(=O)c2ccccc2C(=O)O)c2ccccc12
34 | O=C(O)c1ccccc1C(=O)c1cc(O)cc2ccccc12
5.8 | O=C(O)c1cccc(Nc2cc(O)cc3ccccc23)c1
7.4 | CCOC(=O)c1ccccc1Nc1cccc2c(O)cccc12
2.9 | O=C(O)c1cccc(Nc2cccc3c(O)cccc23)c1
4.9 | CCOC(=O)c1cccc(Nc2cccc3c(O)cccc23)c1
16.9 | COc1cc(Nc2ccccc2C(=O)O)c2ccccc2c1
0.8 | Nc1cccc2c(Nc3cccc(C(=O)O)c3)cccc12 [listing 2 of 3 here]
36 | CCOC(=O)c1cccc(Nc2cccc3c(N)cccc23)c1
6.5 | Nc1cccc2c(Nc3ccccc3C(=O)O)cccc12
6.9 | CCOC(=O)c1ccccc1Nc1ccc(OC)c2ccccc12
9.9 | CCOC(=O)c1ccccc1Nc1cccc2c(N)cccc12

Target: T1, M-phase inducer phosphatase 2
Test: Mixed inhibition of N-terminal His6-tagged human CDC25B (377 to 550 residues) expressed in Escherichia coli BL21(DE3) cells using OMFP as substrate by double reciprocal Lineweaver-Burk plot analysis
Outline: as §1

Ki [µM] | SMILES
54 | CCOC(=O)c1ccccc1C(=O)c1cccc2ccccc12
30 | O=C(O)c1cccc(Nc2cccc3ccccc23)c1
36 | COc1cc(C(=O)c2ccccc2C(=O)O)c2ccccc2c1
69 | O=C(O)c1ccccc1C(=O)c1cccc2ccccc12

SMILES | Ki [µM]
c1ccc(Nc2cccc3ccccc23)cc1 | 32

Tested on: A2058
Test: Cytotoxicity against human A2058 cells at 50 uM after 48 hrs by MTT assay
Type: functional, cell-based
Outline: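 Cells seeded at 4×10^4/well, treated 24 h after plating with inhibitor or 0.5% (v/v) DMSO vehicle for 24, 48 or 72 h. MTT added, 3 h at 37°C under 5% CO2, formazan solubilised, absorbance at 570 nm. Viability in arbitrary units, mean ± SE of at least three independent experiments versus control. Cells grown in DMEM/10% FBS at 37°C, 5% CO2; BJ-5ta cultured in 4:1 DMEM/Medium 199 with hygromycin B.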

SMILES | Activity
CCOC(=O)c1cccc(Nc2cccc3ccccc23)c1 | Active

Target: T2, M-phase inducer phosphatase 2 (Homo sapiens)
Test: Inhibition of N-terminal His6-tagged human CDC25B (377 to 550 residues) expressed in Escherichia coli BL21(DE3) cells at 4 uM by spectrofluorimetric analysis
Outline: (§2)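 Intrinsic fluorescence of 1 µM recombinant CDC25B in 20 mM Tris·HCl pH 7.8, 0.5 mM TCEP, 0.5% (v/v) DMSO, recorded at 20°C with 280 nm excitation and 10 nm slits, without or with added NPA derivative. OMFP substrate omitted.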

inhibition | SMILES
inactive | CCOC(=O)c1ccccc1Nc1cccc2ccccc12

Target: T2, M-phase inducer phosphatase 2 (Homo sapiens)
Test: Inhibition of N-terminal His6-tagged human CDC25B (377 to 550 residues) expressed in Escherichia coli BL21(DE3) cells at 3 uM by spectrofluorimetric analysis
Outline: as §2

inhibition | SMILES
Active | Nc1ccc(Nc2cccc(C(=O)O)c2)c2ccccc12

Target: T2, M-phase inducer phosphatase 2 (Homo sapiens)
Test: Inhibition of N-terminal His6-tagged human CDC25B (377 to 550 residues) expressed in Escherichia coli BL21(DE3) cells at 1.5 uM by spectrofluorimetric analysis
Outline: as §2

inhibition | SMILES
Active | Nc1cccc2c(Nc3cccc(C(=O)O)c3)cccc12 [listing 1 of 3 here]

Target: T3, M-phase inducer phosphatase 3 (Homo sapiens, UniProt P30307)
T3 sequence (P30307 whole entry): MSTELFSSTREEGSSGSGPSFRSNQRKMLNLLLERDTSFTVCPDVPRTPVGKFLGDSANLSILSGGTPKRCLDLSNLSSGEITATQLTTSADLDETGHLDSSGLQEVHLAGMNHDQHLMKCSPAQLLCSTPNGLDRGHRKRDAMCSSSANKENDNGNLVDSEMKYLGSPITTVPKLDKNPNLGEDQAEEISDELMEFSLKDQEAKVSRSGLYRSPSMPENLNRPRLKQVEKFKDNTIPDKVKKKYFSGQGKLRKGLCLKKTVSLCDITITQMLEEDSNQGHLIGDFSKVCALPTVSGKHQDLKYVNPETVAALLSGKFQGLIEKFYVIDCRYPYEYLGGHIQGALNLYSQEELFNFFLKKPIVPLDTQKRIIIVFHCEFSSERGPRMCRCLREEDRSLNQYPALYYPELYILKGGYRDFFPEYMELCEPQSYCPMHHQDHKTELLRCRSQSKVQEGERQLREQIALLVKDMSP
Test: Inhibition of N-terminal His6-tagged human CDC25C (280 to 454 residues) expressed in Escherichia coli BL21(DE3) cells using OMFP as substrate by double reciprocal Lineweaver-Burk plot analysis
Outline: as §1

Ki [µM] | SMILES
0.4 | CCOC(=O)c1ccccc1Nc1cccc2ccccc12
4 | Nc1cccc2c(Nc3cccc(C(=O)O)c3)cccc12 [listing 3 of 3 here]

Target: T4, M-phase inducer phosphatase 1 (Homo sapiens, UniProt P30304)
T4 sequence (P30304 whole entry): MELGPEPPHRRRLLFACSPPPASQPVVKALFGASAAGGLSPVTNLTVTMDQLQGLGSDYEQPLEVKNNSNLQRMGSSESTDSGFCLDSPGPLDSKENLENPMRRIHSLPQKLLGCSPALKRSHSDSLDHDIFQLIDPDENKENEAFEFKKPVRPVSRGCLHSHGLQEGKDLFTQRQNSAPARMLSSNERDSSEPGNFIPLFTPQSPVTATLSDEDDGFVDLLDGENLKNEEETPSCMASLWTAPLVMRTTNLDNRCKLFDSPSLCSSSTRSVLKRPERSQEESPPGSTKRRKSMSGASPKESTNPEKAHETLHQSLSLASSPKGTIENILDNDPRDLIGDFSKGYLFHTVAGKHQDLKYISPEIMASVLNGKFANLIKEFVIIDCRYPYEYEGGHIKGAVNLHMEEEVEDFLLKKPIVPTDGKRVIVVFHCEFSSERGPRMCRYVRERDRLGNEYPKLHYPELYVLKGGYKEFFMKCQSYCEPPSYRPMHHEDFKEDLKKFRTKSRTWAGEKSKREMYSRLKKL
Test: Inhibition of N-terminal His6-tagged human CDC25A (336 to 508 residues) expressed in Escherichia coli BL21(DE3) cells using OMFP as substrate by double reciprocal Lineweaver-Burk plot analysis
Outline: as §1

Ki [µM] | SMILES
0.6 | CCOC(=O)c1ccccc1Nc1cccc2ccccc12
0.6 | Nc1cccc2c(Nc3cccc(C(=O)O)c3)cccc12 [listing 3 of 3 here]
